The text below walks through data of ChEMBL document CHEMBL3102734, “Inhibition of LOX by flavonoids: a structure-activity relationship study” (Eur J Med Chem, 2014).

Each structure is given as a SMILES string. Active and inactive are the calls of the source. No cut-off for these calls is given here.

For experiment [1], the target named is T1, Polyunsaturated fatty acid 5-lipoxygenase (Homo sapiens) (UniProt P09917).
T1 sequence (whole entry): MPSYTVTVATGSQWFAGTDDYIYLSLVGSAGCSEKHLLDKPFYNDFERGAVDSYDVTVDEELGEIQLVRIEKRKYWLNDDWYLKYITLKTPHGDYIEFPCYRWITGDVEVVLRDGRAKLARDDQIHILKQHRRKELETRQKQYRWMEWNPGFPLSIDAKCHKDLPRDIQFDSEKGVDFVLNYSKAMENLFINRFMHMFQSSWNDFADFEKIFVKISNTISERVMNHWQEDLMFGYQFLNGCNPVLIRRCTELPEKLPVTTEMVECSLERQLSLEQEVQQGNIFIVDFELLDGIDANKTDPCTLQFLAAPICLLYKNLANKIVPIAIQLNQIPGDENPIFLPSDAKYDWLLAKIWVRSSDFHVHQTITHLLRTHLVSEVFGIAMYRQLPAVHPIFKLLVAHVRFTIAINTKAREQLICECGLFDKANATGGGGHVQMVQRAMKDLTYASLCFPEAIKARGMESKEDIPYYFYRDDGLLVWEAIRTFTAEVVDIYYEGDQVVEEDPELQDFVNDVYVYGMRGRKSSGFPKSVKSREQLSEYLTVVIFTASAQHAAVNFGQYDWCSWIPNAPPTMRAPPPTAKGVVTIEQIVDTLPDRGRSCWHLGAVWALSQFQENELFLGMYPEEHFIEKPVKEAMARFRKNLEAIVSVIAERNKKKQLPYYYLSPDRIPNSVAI
As to the kind of experiment: Inhibition of 5-LOX-mediated LTB4 production in human neutrophils using arachidonic acid as substrate at 40 uM preincubated for 10 mins followed by substrate addition measured after 8 mins by enzyme immunoassay relative to control. In short, it runs like this:
(§1)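 Isolated human neutrophils held in HBSS on ice; viability checked by trypan blue. Cells at 3.5×10^6 cells/mL equilibrated 10 min at 37 °C. Flavonoids (0.15–40 μM) pre-incubated 10 min, then A23187 (5 μM) plus arachidonic acid (10 μg/mL) added for 8 min. Stopped with cold methanol and centrifuged 13,000 g, 1 min, 4 °C. LTB4 measured by EIA and expressed as % inhibition of control. NDGA (1 μM) positive control. At least three experiments.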

Experiment [2] addresses T2, Seed linoleate 13S-lipoxygenase-1 (Glycine max) (UniProt P08170).
T2 sequence (whole entry): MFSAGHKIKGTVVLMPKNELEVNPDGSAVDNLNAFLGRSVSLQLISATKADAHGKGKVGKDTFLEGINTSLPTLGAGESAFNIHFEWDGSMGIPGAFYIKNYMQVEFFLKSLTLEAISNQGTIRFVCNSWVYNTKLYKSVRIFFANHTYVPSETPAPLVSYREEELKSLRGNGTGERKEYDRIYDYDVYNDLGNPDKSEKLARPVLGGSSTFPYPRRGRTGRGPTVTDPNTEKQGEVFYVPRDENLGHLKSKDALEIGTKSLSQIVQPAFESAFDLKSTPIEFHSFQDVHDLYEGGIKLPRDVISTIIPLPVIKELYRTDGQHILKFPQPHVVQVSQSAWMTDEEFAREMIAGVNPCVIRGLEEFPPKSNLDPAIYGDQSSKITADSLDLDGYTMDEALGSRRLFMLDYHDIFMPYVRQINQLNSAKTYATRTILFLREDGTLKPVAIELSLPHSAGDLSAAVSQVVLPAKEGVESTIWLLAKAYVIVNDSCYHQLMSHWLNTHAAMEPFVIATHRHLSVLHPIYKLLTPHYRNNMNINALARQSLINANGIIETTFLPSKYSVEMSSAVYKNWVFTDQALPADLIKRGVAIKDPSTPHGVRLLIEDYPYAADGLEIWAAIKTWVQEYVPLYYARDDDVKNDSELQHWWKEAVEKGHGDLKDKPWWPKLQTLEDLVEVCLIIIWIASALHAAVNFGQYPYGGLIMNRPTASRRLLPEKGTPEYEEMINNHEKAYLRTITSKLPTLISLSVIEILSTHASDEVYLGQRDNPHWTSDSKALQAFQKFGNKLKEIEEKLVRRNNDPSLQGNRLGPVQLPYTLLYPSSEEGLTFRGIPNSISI
Kind of experiment: Binding affinity to soybean LOX-1 at 1248 uM by STD-[1H] NMR spectroscopic analysis. In short, it runs like this: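 STD-1H NMR at 37 °C, 600 MHz, cryoprobe. Lyophilized soybean LOX-1 in Tris buffer (20 mM Tris, 7 mM (NH4)2SO4, 3.5 mM MgCl2, 0.3 mM DTT in D2O, pH 9.0). Ligand added from a 16.6 mM DMSO-d6 stock. Final concentrations: LOX 4 μM, ligand 1248 μM, ratio 300:1. On-resonance saturation at 1.0 ppm; off-resonance reference at 20000 Hz.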

For experiment [3], the target named is T3, Seed linoleate 13S-lipoxygenase-1 (Glycine max, UniProt P08170).
T3 sequence (P08170 whole entry): T2 sequence (whole entry)
As to the kind of experiment: Uncompetitive inhibition of soybean LOX-1 using linoleic acid as substrate preincubated for 5 mins followed by substrate addition by Lineweaver-Burk plot analysis. In outline:
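Soybean LOX-1 (supplied lyophilized) kinetic assay. Enzyme pre-incubated with inhibitor 5 min, then linoleic acid added. Readings every 30 s for 10 min; rate taken as the 0–3 min slope. Three inhibitor concentrations tested against three substrate concentrations. Inhibition type assigned by nonlinear Michaelis–Menten fitting and Lineweaver–Burk plots. At least four experiments, each in triplicate.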

The target of experiment [4] is T1, Polyunsaturated fatty acid 5-lipoxygenase (Homo sapiens). Kind of experiment: Inhibition of 5-LOX-mediated LTB4 production in human neutrophils using arachidonic acid as substrate at 0.15 to 40 uM preincubated for 10 mins followed by substrate addition measured after 8 mins by enzyme immunoassay relative to control. In outline: as §1
In experiment [5] the target is T3, Seed linoleate 13S-lipoxygenase-1. As to the kind of experiment: Mixed noncompetitive type inhibition of soybean LOX-1 using linoleic acid as substrate preincubated for 5 mins followed by substrate addition by Lineweaver-Burk plot analysis. In outline: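 Soybean LOX-1 (supplied lyophilized) kinetic assay. Enzyme pre-incubated with inhibitor 5 min, then linoleic acid added. Conversion to the cis,trans-hydroperoxide followed at 234 nm at 30 °C with continuous soft shaking. Readings every 30 s for 10 min; rate taken as the 0–3 min slope. Three inhibitor concentrations tested against three substrate concentrations. Inhibition type assigned by nonlinear Michaelis–Menten fitting and Lineweaver–Burk plots. At least four experiments, each in triplicate.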

For experiment [6], the target named is T4, Polyunsaturated fatty acid 5-lipoxygenase (Homo sapiens, UniProt P09917).
T4 sequence (P09917 whole entry): T1 sequence (whole entry)
As to the kind of experiment: Inhibition of 5-LOX-mediated LTB4 production in human neutrophils using arachidonic acid as substrate preincubated for 10 mins followed by substrate addition measured after 8 mins by enzyme immunoassay. In short, it runs like this: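 Isolated human neutrophils held in HBSS on ice; viability checked by trypan blue. Flavonoids (0.15–40 μM) pre-incubated 10 min, then A23187 (5 μM) plus arachidonic acid (10 μg/mL) added for 8 min. Stopped with cold methanol and centrifuged 13,000 g, 1 min, 4 °C. LTB4 measured by EIA and expressed as % inhibition of control. NDGA (1 μM) positive control. At least three experiments.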

Usually inhibition stands for the share of the control response that was lost under treatment. For the molecule `O=c1cc(-c2cccc(O)c2)oc2ccccc12`, in experiment [1], the inhibition is under 50%.

In general, Ki refers to a measure of affinity in units of concentration, obtained from inhibition or displacement. Consider `O=c1cc(-c2cccc(O)c2)oc2cc(O)cc(O)c12`, for which the outcome in experiment [2] was Active. This molecule yielded a Ki in experiment [3] of 95.4 µM. The molecule further returned an inhibition in experiment [1] of 52%.

Take `COc1ccc(-c2cc(=O)c3c(O)cc(O)cc3o2)cc1O`: in experiment [4], the inhibition entry is “inactive”.

Turning to `O=c1cc(-c2ccccc2)oc2cc(O)cc(O)c12` [CHRYSIN], in experiment [5], the affinity corresponds to a Ki of 19.4 µM. For the same molecule, the outcome in experiment [2] was Active. Moreover, in experiment [1], the inhibition is under 50%.

Take `O=c1cc(-c2cccc(O)c2)oc2cc(O)ccc12`: in experiment [1], the inhibition is 51.4%.

In experiment [1], `O=C1CC(c2ccc(O)c(O)c2)Oc2cc(O)cc(O)c21` (racemic) registered an inhibition of 53.4%.

In experiment [1], `O=c1cc(-c2ccc(O)cc2)oc2ccccc12` returned an inhibition of 38.4%.

`O=c1cc(-c2ccccc2)oc2ccccc12` showed an inhibition in experiment [1] of under 50%.

By IC50 is commonly meant the concentration that gives 50% inhibition. The low end stands for greater potency in that assay, the high end for weaker potency in that assay. `O=c1cc(-c2ccc(O)c(O)c2)oc2cccc(O)c12`: the IC50 in experiment [6] is 2.9 µM. Besides, the outcome in experiment [2] was Active. In experiment [3], this molecule registered an inhibitory constant (Ki) of 18 µM.

Turning to `COc1ccc(-c2cc(=O)c3c(O)cc(O)cc3o2)cc1`, the result in experiment [2] was Active. Further, in experiment [1], the inhibition result is “Active”.

As to `O=c1cc(-c2ccccc2)oc2cccc(O)c12`, in experiment [4], the inhibition result is “inactive”.

In experiment [5], `O=c1cc(-c2ccc(O)cc2)oc2cccc(O)c12` registered a Ki of 103 µM. Besides, in experiment [2], the result was Active. The molecule also showed an inhibition in experiment [1] of 29.8%.

Consider `O=c1cc(-c2ccc(O)c(O)c2)oc2cc(O)cc(O)c12` [LUTEOLIN], for which the IC50 in experiment [6] is 1.6 µM. Further, the outcome in experiment [2] was Active. This molecule also registered a Ki in experiment [3] of 122 µM.

In turn, `O=c1cc(-c2ccc(O)cc2)oc2cc(O)cc(O)c12` [APIGENIN] had a Ki in experiment [5] of 178 µM. Also, in experiment [2], the result was Active. Moreover, the inhibition in experiment [1] is under 50%.

`O=c1cc(-c2ccc(O)cc2)oc2cc(O)ccc12` had an inhibition in experiment [1] of under 50%.

On to `O=C1CC(c2ccc(O)cc2)Oc2cc(O)cc(O)c21` (racemic), for which the inhibition in experiment [1] was under 50%.

With `O=C1c2c(O)cc(O)cc2O[C@H](c2ccc(O)c(O)c2)[C@H]1O`, the inhibition in experiment [1] was determined as 19.9%.

Molecule `COc1cc(-c2cc(=O)c3c(O)cc(O)cc3o2)ccc1O` showed an inhibition in experiment [1] of under 50%.

The molecule `O=c1cc(-c2ccc(O)c(O)c2)oc2cc(O)ccc12` displayed an IC50 in experiment [6] of 2 µM. In addition, the result in experiment [2] was Active.

For `O=c1cc(-c2cccc(O)c2)oc2cccc(O)c12`, the inhibition in experiment [1] is under 50%.

For `COc1ccc(-c2cc(=O)c3c(O)cc(O)cc3o2)cc1OC`, the inhibition in experiment [1] was under 50%.

With `O=c1cc(-c2ccc(O)c(O)c2)oc2ccccc12`, the Ki in experiment [5] was determined as 84.5 µM. This molecule yielded an IC50 in experiment [6] of 1.7 µM. Also, the result in experiment [2] was Active.

On to `O=c1cc(-c2ccccc2)oc2cc(O)ccc12`, for which the inhibition in experiment [1] worked out at 53.1%.
